Bioassay records (PubChem)
CHRM4 antagonist: antagonists of human muscarinic M4 receptor (CHRM4) | CHO-hM4 cells, ACh EC80, Fluo-8 calcium fluorescence | actives 0.73% (n = 360,000) | inhibition, % at 3 µM | P08173;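 active = inhibition above its plate's cutoff, the mean inhibition of sample wells plus 3 SD, cut at about 27% in these data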
Target sequence (P08173 whole entry, looked up): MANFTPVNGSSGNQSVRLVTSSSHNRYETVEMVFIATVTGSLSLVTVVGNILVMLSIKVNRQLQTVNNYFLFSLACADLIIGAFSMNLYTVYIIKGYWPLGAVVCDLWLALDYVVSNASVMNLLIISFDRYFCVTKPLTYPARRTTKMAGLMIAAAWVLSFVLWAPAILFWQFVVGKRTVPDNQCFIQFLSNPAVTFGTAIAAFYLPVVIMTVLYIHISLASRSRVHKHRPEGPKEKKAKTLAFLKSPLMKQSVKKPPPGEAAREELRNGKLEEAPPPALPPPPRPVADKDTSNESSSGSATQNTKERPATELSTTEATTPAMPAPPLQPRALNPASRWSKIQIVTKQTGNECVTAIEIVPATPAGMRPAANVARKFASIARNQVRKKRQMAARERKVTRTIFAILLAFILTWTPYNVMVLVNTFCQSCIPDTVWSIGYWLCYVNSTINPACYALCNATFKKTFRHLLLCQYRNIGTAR
CHRM5 agonist: agonists of human muscarinic M5 receptor (CHRM5) | AID 624037 | CHO-K1 hM5 cells, Fluo-8 calcium fluorescence; 0% DMSO wells, 100% maximal acetylcholine response | P08912 | actives 0.19% (n = 360,000) | activation, % at 3 µM;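 active = activation above the run's mean over test compounds plus 3 SD, cut at about 23% in these data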;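 note: signal is peak over basal fluorescence ratio across the kinetic read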
M4 ag: agonists of human muscarinic M4 receptor (CHRM4); CHO-K1 hM4/Gqi5, Fluo-8 calcium fluorescence; vehicle 0%, full acetylcholine response 100%; activation, % at 3 µM; actives 0.14% (n = 360,000); AID 624127;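 active = activation above the run mean over all test wells plus 3 SD, cut at about 32% in these data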;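 note: peak over basal fluorescence ratio per well then scaled between controls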
CHRM5 PAM: positive allosteric modulators of human muscarinic M5 receptor | actives 0.3% (n = 360,000) | P08912 | CHO-K1 hM5, Fluo-8 calcium, ACh EC20 PAM; 0% = ACh EC20, 100% = ACh EC100 | AID 624038 | activation, % at 3 µM;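 active = activation above the run cutoff, the mean activation of all test compounds plus 3 SD, cut at about 18% in these data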
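System – CHO-K1 hM5 cells · Compound – 3 µM, single dose · Incubation – compound preincubation 140 s before EC20 acetylcholine addition · Technique – Fluo-8 calcium fluorescence · Measure – Max/basal fluorescence ratio as % of EC20–EC100 ACh window · Benchmarks – low control EC20 acetylcholine (0%), high control EC100 acetylcholine (100%) · Replication – singlicate, one well per test compound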
M5 antag: CHRM5 antagonism in calcium assay | P08912 | CHO-hM5 cells, Fluo-8 calcium fluorescence, ACh EC80 | inhibition, % at 3 µM | actives 0.59% (n = 360,000);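 active = inhibition above a per-plate cutoff, the mean of that plate's test compounds plus 3 SD, cut at about 27% in these data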
M4 PAM: CHRM4 positive allosteric modulation. P08173. CHO-K1 hM4/Gqi5, Fluo-8 calcium fluorescence, ACh EC20; 0% = ACh EC20, 100% = maximal ACh. activation, % at 3 µM. actives 0.4% (n = 360,000). AID 624126;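 active = activation above its plate's cutoff, the mean activation of sample wells plus 3 SD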
Of the large screens only hits and unclear results are named; the others gave an inactive call. Compounds with a hit are over-represented: about 1.8% of the library has one in this group of screens.

COc1ccc(C(=O)/C=C/c2ccc(N(C)C)cc2)c(OC)c1	CHRM4 antagonist 36.4, CHRM5 agonist 146.0, M4 ag 114.5, M5 antag 51.6
COc1ccccc1-c1sc2ccccc2c1-c1ccc(OCCN2CCCCC2)cc1	none
NS(=O)(=O)c1ccc(CCNCc2cc(Br)ccc2OCc2ccccc2F)cc1	CHRM4 antagonist 27.7, M5 antag 28.4
Clc1cccc2sc(N3CCOCC3)nc12	CHRM5 PAM 26
c1ccc(COc2ccc(-c3cc4nc(NCCCn5ccnc5)ccn4n3)cc2)cc1	none
c1ccc(COc2cccc(-c3cc4nc(NCc5cccs5)ccn4n3)c2)cc1	none
O=C(NC(Sc1ccc(Cl)cc1)C(=O)O)c1ccccc1 (configuration not stated)	none
Nc1c(Br)cc2oc(-c3ccccc3)nc2c1Br	none
Cn1nc(C(=O)Nc2cccnc2)c2ccccc2c1=O	none
Cc1cc2c(cc1C)N(C(=O)CSc1nncn1C)C(C)(C)c1ssc(=S)c1-2	M5 antag 34
COC(=O)[C@H]1C[C@H](OC(=O)NCc2ccccc2F)[C@@]2(O)CN(S(=O)(=O)c3ccc(C)cc3)CC2[C@H]1C(=O)OC (some centres not stated)	none
CC(C)(C)c1ccc(C(=O)N2CCOC23CCCCC3)cc1	none
CC(=O)Nc1ccc(NC(=O)CNC(=O)c2sc3ccccc3c2Cl)cc1	none
CCOC(=O)c1sc(NC(=O)c2ccc(Cl)s2)cc1C	none
CC(=O)OC[C@@H]1CN(Cc2ccccc2)C[C@H](n2cnc3c(NC4CCC4)ncnc32)O1	none
CC1(C)[C@H]2CC=C(CN3CCC(N4CCC(C(=O)N5CCCC5)CC4)CC3)[C@@H]1C2	CHRM4 antagonist 56
CC(C(=O)Nc1cccnc1)c1ccc([N+](=O)[O-])cc1 (configuration not stated)	none
CC1=CC(C/C(C)=C/COc2ccc3ccc(=O)oc3c2)OC1=O (configuration not stated)	M4 PAM 34.8
CCOC(=O)/C=c1\s/c(=C\c2ccc(C(F)(F)F)cc2)c(=O)n1CC(=O)NCc1ccco1	none
CC(C)(CNC(=O)c1cccc(S(=O)(=O)N2CCCCC2)c1)N1CCOCC1	none
CC1(C(=O)NS(=O)(=O)c2ccccc2Cl)CCN1C(=O)CCc1ccccc1 (configuration not stated)	none
C(=C\c1ccccc1)/CN1CCN(C(c2nnnn2C2CCCC2)C2CC2)CC1 (configuration not stated)	none
c1ccc(C(c2ccccc2)c2noc(CN3CCN(C4CCCC4)CC3)n2)cc1	CHRM4 antagonist 30.1
COCCNCCOc1ccccc1-c1ccccc1	CHRM5 PAM 18.9
CCOc1ncccc1C(=O)Nc1ccc2c(C)cc(=O)oc2c1	CHRM5 PAM 22
Cc1ccc(C(=O)c2c(C)oc3c2C(=O)C(=O)c2ccccc2-3)cc1	none
Cc1ccc(C(=O)Nc2nnc(-c3ccco3)o2)cc1	CHRM5 PAM 22
O=C1NCCN1CCNc1nc(NCc2ccccc2)nc2ccsc12	CHRM4 antagonist 52.2, M4 ag 45.9
O=C(NCCCN1CCOCC1)c1ccc2c(c1)N(Cc1cccc(Cl)c1)C(=O)CS2	CHRM4 antagonist 36.1
COc1cccc(-c2cccc(-c3nc(C(=O)NCc4ccc(Oc5ccccc5)cc4)cc4c3[C@H](CCO)N(S(=O)C(C)(C)C)C4)c2)c1 (some centres not stated)	none
Cc1cn([C@H]2C[C@H](O)[C@@H](CCC(=O)NCC3CCCO3)O2)c(=O)[nH]c1=O (some centres not stated)	none
O=C(Nc1nnc(-c2ccco2)o1)c1ccc(S(=O)(=O)N2CCCC2)cc1	none
O=C(NCCCSc1ccccc1)c1cc(Br)ccc1O	M5 antag 33.0
